The nature of data set [1]: Partition coefficient, log P of the compound. The format is physicochemical. The conditions noted are these: octanol/water. In a few lines:
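Computed in silico from structure with an online molecular-property calculation server's logP method, not measured by experimental partitioning.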

In data set [2] the test system is Mycobacterium tuberculosis. The data set can be described thus: Antibacterial activity against Mycobacterium tuberculosis H37Rv ATCC 27294 after 24 hrs by alamar blue assay. Format: functional. The following applies: H37Rv ATCC 27294, 24 h. In short, it runs like this: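 Microplate Alamar Blue assay on M. tuberculosis ATCC 27294 in Middlebrook 7H9 broth, with compounds serially diluted on the plate (final 0.01–20.0). Water in the outer wells limited evaporation. Sealed plates were incubated at 37 C for five days, then a fresh 1:1 Alamar Blue/10% Tween 80 mix was added for 24 h. MIC is the lowest concentration preventing the blue-to-pink change.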
(The colour change of resazurin is a common sign of viable cells or microbes.)

Structures are written as SMILES. ≈ marks a conversion by molar mass, not a printed value. A value given as a limit tells only on which side of the number the result lay.

As usually defined, the logP is a log measure of how a compound divides between an organic and an aqueous phase. Higher therefore signals higher lipophilicity. In general, MIC refers to the lowest concentration found to suppress growth. For the compound `CC(C)(C)OC(=O)N[C@@H](Cc1ccccc1)[C@H](O)CNCc1ccc2c(c1)OCO2`, the logP in data set [1] was 5.15. The compound further displayed a minimal inhibitory concentration (MIC) in data set [2] of 241 µM (≈ 99.9 µg/mL).

Turning to `N[C@@H](Cc1ccccc1)[C@H](O)CNCc1ccc2c(c1)OCO2`, the logP in data set [1] came out at 1.41. Further, in data set [2], the MIC was found to be 318 µM (≈ 100 µg/mL).

In data set [1], `CC(C)(C)OC(=O)N[C@@H](Cc1ccccc1)[C@H](O)CN(Cc1ccc2c(c1)OCO2)S(=O)(=O)c1ccc(Br)cc1` registered a logP of 7.11. The compound further gave an MIC in data set [2] of over 500 µM.

As for `COc1ccc(S(=O)(=O)N(Cc2ccc3c(c2)OCO3)C[C@@H](O)[C@H](Cc2ccccc2)NC(=O)OC(C)(C)C)cc1`, the logP in data set [1] was determined as 6.36. In data set [2], this compound had an MIC of over 500 µM.

The compound `Cc1ccc(S(=O)(=O)N(Cc2ccc3c(c2)OCO3)C[C@@H](O)[C@H](Cc2ccccc2)NC(=O)OC(C)(C)C)cc1` registered a logP in data set [1] of 6.75. For the same compound, in data set [2], the MIC is over 500 µM.

With `CC(C)(C)OC(=O)N[C@@H](Cc1ccccc1)[C@H](O)CN(Cc1ccc2c(c1)OCO2)S(=O)(=O)c1ccc(F)cc1`, the logP in data set [1] was 5.38. Moreover, the MIC in data set [2] is over 500 µM.

In data set [1], `CC(C)(C)OC(=O)N[C@@H](Cc1ccccc1)[C@H](O)CN(Cc1ccc2c(c1)OCO2)S(=O)(=O)c1ccc([N+](=O)[O-])cc1` came in with a logP of 6.26. In data set [2], the MIC was over 500 µM.

As for `CC(C)(C)OC(=O)N[C@@H](Cc1ccccc1)[C@H](O)CN(Cc1ccc2c(c1)OCO2)S(=O)(=O)c1ccc(N)cc1`, in data set [1], the logP is 6.47. For the same compound, the MIC in data set [2] was over 500 µM.

As to `N[C@@H](Cc1ccccc1)[C@H](O)CN(Cc1ccc2c(c1)OCO2)S(=O)(=O)c1ccc(Br)cc1`, the logP in data set [1] turned out to be 3.37. Moreover, the MIC in data set [2] stood at 23.5 µM (≈ 12.5 µg/mL).

Compound `COc1ccc(S(=O)(=O)N(Cc2ccc3c(c2)OCO3)C[C@@H](O)[C@@H](N)Cc2ccccc2)cc1` displayed a logP in data set [1] of 2.62. The same compound showed an MIC in data set [2] of 51.6 µM (≈ 25 µg/mL).

For `Cc1ccc(S(=O)(=O)N(Cc2ccc3c(c2)OCO3)C[C@@H](O)[C@@H](N)Cc2ccccc2)cc1`, the logP in data set [1] is 3.01. In addition, the MIC in data set [2] stood at 106 µM (≈ 49.7 µg/mL).

With `N[C@@H](Cc1ccccc1)[C@H](O)CN(Cc1ccc2c(c1)OCO2)S(=O)(=O)c1ccc(F)cc1`, the logP in data set [1] was determined as 1.64. In data set [2], the MIC came to 211 µM (≈ 99.7 µg/mL).

Take `N[C@@H](Cc1ccccc1)[C@H](O)CN(Cc1ccc2c(c1)OCO2)S(=O)(=O)c1ccc([N+](=O)[O-])cc1`: the logP in data set [1] came out at 2.52. This compound also displayed an MIC in data set [2] of over 500 µM.

With `CC[C@@H](CO)NCCN[C@@H](CC)CO` [ETHAMBUTOL], the logP in data set [1] was found to be 0.35. Besides, the MIC in data set [2] was determined as 15.9 µM (≈ 3.25 µg/mL).

(Values after ChEMBL document CHEMBL1687895, “Synthesis and anti-mycobacterial activity of novel amino alcohol derivatives” (Eur J Med Chem, 2011).)
